Experimental findings from ChEMBL document CHEMBL1125421, “Cholesterol lowering bile acid binding agents: novel lipophilic polyamines” (1992) are described below.

What all share (type): functional
In test [1] the test system is Coturnix coturnix. Kind of test: Effect on serum VLDL+LDL cholesterol (relative to cholestipol hydrochloride) at a dose of 50 mg/kg BW per day. Summed up: (§1)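 Cholesterol-fed Japanese quail given compound mixed in diet for 2 weeks; controls diet alone (n = 17-20), positive controls colestipol hydrochloride 1000 mg/kg per day (n = 8-10), treated groups 10 birds. Jugular bleed; VLDL+LDL precipitated from serum with PEG-8000 in 0.2 M glycine pH 9, centrifuged 2000g 45 min 4 °C. Log-transformed cholesterol gives T/C; relative potency from doses giving T/C=0.5 using common slope -0.79.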

Test [2] deals with Coturnix coturnix. Kind of test: Effect on serum VLDL+LDL cholesterol (relative to cholestipol hydrochloride) at a dose 100 of mg/kg BW per day. An outline of the steps: as §1
Test [3] deals with Coturnix coturnix. Kind of test: Effect on serum VLDL+LDL cholesterol (relative to cholestipol hydrochloride) at a dose of 150 mg/kg BW per day. Summed up: as §1
The test system of test [4] is Coturnix coturnix. Kind of test: Effect on serum VLDL+LDL cholesterol (relative to cholestipol hydrochloride) at a doses of 50, 150 mg/kg BW per day. An outline of the steps: as §1
The subject of test [5] is Coturnix coturnix. Nature of the test: Effect on serum VLDL+LDL cholesterol (relative to cholestipol hydrochloride) at a doses of 10, 25, 50, 100, 150 mg/kg BW per day. An outline of the steps: as §1
Test [6] deals with Coturnix coturnix. Nature of the test: Effect on serum VLDL+LDL cholesterol (relative to cholestipol hydrochloride) at a doses of 25,50 mg/kg BW per day. Summed up:
as §1

The test system of test [7] is Coturnix coturnix. Nature of the test: Effect on serum VLDL+LDL cholesterol (relative to cholestipol hydrochloride) at a dose of 100, 300 mg/kg BW per day. Summed up: as §1
For test [8], the system named is Coturnix coturnix. Nature of the test: Effect on serum VLDL+LDL cholesterol (relative to cholestipol hydrochloride) at a doses of 100, 150, 300 mg/kg BW per day. An outline of the steps:
as §1

Test [9] relates to Coturnix coturnix. Kind of test: Effect on serum VLDL+LDL cholesterol (relative to cholestipol hydrochloride) at a doses of 25, 50, 100 mg/kg BW per day. An outline of the steps: as §1
The test system of test [10] is Coturnix coturnix. Nature of the test: Effect on serum VLDL+LDL cholesterol (relative to cholestipol hydrochloride) at a dose of 100 mg/kg BW per day. An outline of the steps:
as §1

In test [11] the test system is Coturnix coturnix. Nature of the test: Effect on serum VLDL+LDL cholesterol (relative to cholestipol hydrochloride) at a doses of 25,50, 100 mg/kg BW per day. Summed up: as §1

Take `O=C(NCCN(CCNC1CCCCCCCCCCC1)CCNC1CCCCCCCCCCC1)c1ccccc1`: the Relative potency in the test on Coturnix coturnix [1] came out at 11. `CN(C)CCN(CCN(C)C1CCCCCCCCCCC1)CCN(C)C1CCCCCCCCCCC1` returned a Relative potency in the test with Coturnix coturnix [1] of 24. On to `CCCCCCCCCCCCCCCCNCCN(CCN)CCN`, for which the Relative potency in the test with Coturnix coturnix [2] turned out to be 6. `CN(CCN(CC[N+](C)(C)C)CC[N+](C)(C)C)C1CCCCCCCCCCC1.[I-].[I-]`: the Relative potency with Coturnix coturnix [3] was determined as 2. Still for that read-out and setting: then `NCCN(CCNC1CCCCCCCCCCCCCC1)CCNC1CCCCCCCCCCCCCC1`, with 7. With `COC(=O)CCN(CCN(CCN(CCC(=O)OC)C1CCCCCCCCCCC1)CCN(CCC(=O)OC)C1CCCCCCCCCCC1)C1CCCCCCCCCCC1`, in the test with Coturnix coturnix [1], the Relative potency was determined as 4. In the test on Coturnix coturnix [1], `C1CCCCCC(NCCN(CCNC2CCCCCCCCCCC2)CCNC2CCCCC2)CCCCC1` registered a Relative potency of 21. For `NCCN(CCN)CCNC1CCCCCCCCCCCCCCC1`, the Relative potency in the test with Coturnix coturnix [1] came to 10. Regarding `COC(=O)CCNCCN(CCNCCC(=O)OC)CCNC1CCCCCCCCCCC1`, the Relative potency with Coturnix coturnix [4] was found to be 7. On to `NCCN(CCNC1CCCCCCCCCCC1)CCNC1CCCCCCCCCCC1`, for which the Relative potency in the test with Coturnix coturnix [5] turned out to be 13. In turn, `c1ccc(CNCCN(CCNC2CCCCCCCCCCC2)CCNC2CCCCCCCCCCC2)cc1` gave a Relative potency in the test with Coturnix coturnix [6] of 18.

`C1CCCCCC(NCCN(CCNC2CCCCCCCCCCC2)CCNC2CCC3(CC2)OCCO3)CCCCC1` displayed a Relative potency in the test on Coturnix coturnix [6] of 19. As for `NCCN(CCN)CCNC1CCCCCCCCCCC1`, the Relative potency in the test with Coturnix coturnix [7] is 5. `N#CCCNCCN(CCNCCC#N)CCNC1CCCCCCCCCCC1` returned a Relative potency with Coturnix coturnix [3] of 2. Consider `N#CCCNCCN(CCNC1CCCCCCCCCCC1)CCNC1CCCCCCCCCCC1`, for which the Relative potency with Coturnix coturnix [1] is 21. With `NCCN(CCN)CCNC1CCCCCCCCCCCCCC1`, the Relative potency with Coturnix coturnix [8] was 7.

`CN(CCN(CCN(C)C1CCCCC1)CCN(C)C1CCCCC1)C1CCCCC1` yielded a Relative potency in the test with Coturnix coturnix [3] of 5. In turn, `NCCN(CCNC(=O)c1ccccc1)CCNC(=O)c1ccccc1` showed a Relative potency in the test on Coturnix coturnix [9] of 5.

The compound `NCCN(CCN)CCNCc1ccc(-c2ccccc2)cc1` gave a Relative potency in the test with Coturnix coturnix [10] of 2. For the compound `NCCCOCCN(CCOCCCN)CCOC1CCCCCCCCCCC1`, in the test on Coturnix coturnix [3], the Relative potency was determined as 2. As to `C1CCCCCC(NCCN(CCNC2CCCCCCCCCCC2)CCNC2CCCCCCCCCCC2)CCCCC1`, in the test on Coturnix coturnix [11], the Relative potency was 6.

`C1CCC(NCCN(CCNC2CCCCC2)CCNC2CCCCC2)CC1` yielded a Relative potency in the test on Coturnix coturnix [3] of 3. Consider `NCCCNCCN(CCNCCCN)CCNC1CCCCCCCCCCC1`, for which the Relative potency in the test with Coturnix coturnix [3] is 4.

`NCCNC(=O)CCNCCN(CCNCCC(=O)NCCN)CCNC1CCCCCCCCCCC1` displayed a Relative potency in the test on Coturnix coturnix [10] of 5. In turn, `c1ccc(CNCCN(CCNC2C3CC4CC(C3)CC2C4)CCNC2C3CC4CC(C3)CC2C4)cc1` (centres undefined) came in with a Relative potency with Coturnix coturnix [1] of 13. On the same count and under the same terms, the result for `Cl.Cl.Cl.NCCN(CCNC1CCCCCCCCCCC1)CCNC1CCCCCCCCCCC1` reads 13; that for `Cl.Cl.Cl.c1ccc(CNCCN(CCNC2CCCCCCCCCCC2)CCNC2CCCCCCCCCCC2)cc1`, 29. Compound `CCN(CC)CCN(CCN(CC)CC)CCN(CC)C1CCCCCCCCCCC1.Cl.Cl.Cl` returned a Relative potency with Coturnix coturnix [10] of 8.

As for `Cl.Cl.Cl.Cl.NCCN(CCNC1CCCCCCCCCCC1)CCNC1CCCCCCCCCCC1`, in the test with Coturnix coturnix [1], the Relative potency stood at 12.
